PMC10872613 (Journal of immunology (Baltimore, Md. : 1950), 2024)
Entries after “also recorded” stand apart in the source; their conditions may differ. Like-named read-outs stand apart in the source and are kept apart here.

Tests used:
C1s-2SP = target: T1, C1s-2SP (Homo sapiens, UniProt P09871); assay: C1s-2SP chromogenic ZGR cleavage assay; type: biochemical; conditions: for C1s-2SP activity (initial velocity of ZGR cleavage): 100 μM compound, single-concentration screen, compared with mean of library; for loss of activity compared to A1: Ki against human C1s-2SP relative to A1
T1 sequence (P09871 357-423 limits assumed): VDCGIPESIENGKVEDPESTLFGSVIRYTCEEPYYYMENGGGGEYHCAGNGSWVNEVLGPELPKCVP
T1 sequence (P09871 438-688 limits assumed): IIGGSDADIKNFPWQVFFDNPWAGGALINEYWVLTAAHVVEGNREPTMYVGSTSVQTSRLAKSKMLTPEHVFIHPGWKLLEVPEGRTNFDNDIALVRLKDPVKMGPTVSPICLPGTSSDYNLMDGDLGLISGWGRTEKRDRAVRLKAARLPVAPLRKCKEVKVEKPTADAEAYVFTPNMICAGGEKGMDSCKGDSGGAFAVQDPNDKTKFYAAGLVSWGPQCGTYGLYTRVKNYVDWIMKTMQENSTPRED
In short: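 Recombinant human C1s-2SP was expressed in E. coli BL21(DE3), purified by denaturing IMAC, refolded in glutathione redox buffer and isolated by gel filtration. The enzyme (2.4 nM) was run at 25 °C in 50 mM HEPES pH 7.4, 140 mM NaCl, 0.005% Tween-20, 5% DMSO, 0.44 mM DTNB. ZGR initial velocities were read on a 4×5 grid (~0.2–1.2 x Km; inhibitor 0–~2.6 x Ki), n = 3, with a global competitive fit.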

[1] = target: T2, C1s purified from human serum (Homo sapiens, UniProt P09871); assay: Native C1s chromogenic ZGR assay; type: biochemical
T2 sequence (P09871 16-437 limits assumed): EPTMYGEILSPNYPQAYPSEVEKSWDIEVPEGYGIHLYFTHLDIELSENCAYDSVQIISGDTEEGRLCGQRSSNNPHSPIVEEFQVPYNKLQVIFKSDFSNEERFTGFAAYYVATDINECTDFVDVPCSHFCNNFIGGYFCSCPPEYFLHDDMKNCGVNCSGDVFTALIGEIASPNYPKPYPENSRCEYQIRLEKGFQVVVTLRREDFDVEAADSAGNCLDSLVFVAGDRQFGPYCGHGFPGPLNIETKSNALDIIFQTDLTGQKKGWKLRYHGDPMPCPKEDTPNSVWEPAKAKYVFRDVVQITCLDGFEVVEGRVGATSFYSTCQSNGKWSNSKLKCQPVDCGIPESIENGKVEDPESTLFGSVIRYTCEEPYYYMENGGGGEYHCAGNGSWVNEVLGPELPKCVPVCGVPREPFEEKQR
T2 sequence (P09871 438-688 limits assumed): T1 sequence (P09871 438-688 limits assumed)

mouse C1s-2SP = target: T3, mouse C1s-2SP (Mus musculus, UniProt Q8CG14); assay: Mouse C1s-2SP chromogenic ZGR assay; type: biochemical
T3 sequence (Q8CG14 357-423 limits assumed): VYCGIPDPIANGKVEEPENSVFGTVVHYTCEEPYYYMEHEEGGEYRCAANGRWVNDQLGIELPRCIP
T3 sequence (Q8CG14 438-688 limits assumed): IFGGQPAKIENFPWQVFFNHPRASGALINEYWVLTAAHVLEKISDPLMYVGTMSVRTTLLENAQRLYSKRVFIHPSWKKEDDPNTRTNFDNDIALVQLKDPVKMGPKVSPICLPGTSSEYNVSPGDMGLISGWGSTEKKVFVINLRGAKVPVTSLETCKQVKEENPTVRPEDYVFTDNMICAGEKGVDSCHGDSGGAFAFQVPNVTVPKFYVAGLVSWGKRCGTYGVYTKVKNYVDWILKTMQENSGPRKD
In short: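 Recombinant mouse C1s-2SP (2.5 nM) was tested at 25 °C in 50 mM HEPES pH 7.4, 140 mM NaCl, 0.005% Tween-20, 5% DMSO, 0.44 mM DTNB. ZGR initial velocities were measured at four substrate levels (~2.3–9.4 x Km) and five inhibitor levels (0–~8.4 x Ki). Triplicate data were globally fit to a competitive inhibition model.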

thrombin = thrombin (Homo sapiens, UniProt P00734); assay: Thrombin chromogenic ZGR assay; type: biochemical
In short: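 Serum-purified activated thrombin (2.7 nM) was assayed at 25 °C in 50 mM HEPES pH 7.4, 140 mM NaCl, 0.005% Tween-20, 5% DMSO with 0.59 mM DTNB. Initial ZGR hydrolysis rates were measured at four ZGR levels (~Km–9 x Km) × five inhibitor levels (0–~3.4 x Ki). Triplicate data were globally fit to a competitive inhibition model.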

Factor Xa = Factor Xa chromogenic ZGR assay; type: biochemical; conditions: inhibitor 0 to 226 μM
In short: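 Buffer: 50 mM HEPES pH 7.4, 140 mM NaCl, 0.025% Tween-20, 5% DMSO, with 0.59 mM DTNB indicator. Thiol release was read chromogenically in microplates.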

[2] = target: T4, C1r purified from human serum (Homo sapiens, UniProt P00736); assay: C1r chromogenic ZGR assay; type: biochemical
T4 sequence (P00736 18-463 limits assumed): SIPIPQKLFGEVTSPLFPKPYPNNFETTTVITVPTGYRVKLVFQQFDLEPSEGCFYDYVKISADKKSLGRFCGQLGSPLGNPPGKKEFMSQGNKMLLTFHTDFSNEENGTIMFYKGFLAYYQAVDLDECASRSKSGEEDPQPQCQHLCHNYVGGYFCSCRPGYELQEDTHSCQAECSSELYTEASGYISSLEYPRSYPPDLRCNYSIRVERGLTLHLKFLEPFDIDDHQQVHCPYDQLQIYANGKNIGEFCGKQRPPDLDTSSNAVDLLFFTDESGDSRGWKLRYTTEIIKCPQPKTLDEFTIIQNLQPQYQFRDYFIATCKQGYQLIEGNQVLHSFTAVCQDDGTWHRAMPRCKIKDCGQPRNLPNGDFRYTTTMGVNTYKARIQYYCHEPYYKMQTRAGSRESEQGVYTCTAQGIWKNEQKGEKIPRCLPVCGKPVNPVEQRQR
T4 sequence (P00736 464-705 limits assumed): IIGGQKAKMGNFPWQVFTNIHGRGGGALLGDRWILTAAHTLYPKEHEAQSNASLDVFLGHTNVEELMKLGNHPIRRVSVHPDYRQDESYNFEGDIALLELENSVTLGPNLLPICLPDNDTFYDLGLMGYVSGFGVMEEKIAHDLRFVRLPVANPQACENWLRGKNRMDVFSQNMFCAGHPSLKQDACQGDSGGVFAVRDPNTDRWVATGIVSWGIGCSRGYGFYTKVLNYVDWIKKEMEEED
In short: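 Human serum-derived C1r (10 nM) at 25 °C in 50 mM HEPES pH 7.4, 140 mM NaCl, 0.005% Tween-20, 10% DMSO, with 0.44 mM DTNB as indicator. Initial velocities of Z-Gly-Arg-thiobenzyl ester (ZGR) hydrolysis were read at four ZGR levels (~0.1–0.7 x Km) × five inhibitor levels (0–~0.8 x Ki) in microplates. Data (n = 3) were globally fit to a competitive inhibition model.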

[3] = system: CP activation by heparin-induced immune complexes; assay: CP activation by heparin-induced immune complexes in whole blood; type: cell-based, human; conditions: highest concentration examined (series 1,000 – 10 μM)
In short: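 Healthy-donor whole blood was anticoagulated with ACD (1.4 mL per 8.6 mL blood). It was preincubated 30 min at room temperature with buffer, test compound (1000–10 μM) or B. miyamotoi FbpA-C/FbpB-C control proteins (100 μg/mL). Anti-PF4/heparin antibody KKO (50 μg/mL), PF4 (25 μg/mL) and heparin (1 U/mL) were then added, 30 min at 37 °C. Plasma was quenched with 10 mM EDTA, and C5a was measured by sandwich ELISA.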

Neutrophil Elastase = assay: Neutrophil elastase chromogenic assay; type: biochemical, human; conditions: inhibitor 0 to 29.4 μM
In short: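 Neutrophil elastase purified from human sputum (6.9 nM) was run at 25 °C with inhibitor 0–29.4 μM and fixed 52 μM methoxysuccinyl-Ala-Ala-Pro-Val-p-nitroanilide (ε400 = 12.3 mM−1 cm−1). Buffer: 50 mM HEPES pH 7.4, 140 mM NaCl, 0.05% Tween-20. Microplate chromogenic read-out.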

Cathepsin-G = assay: Cathepsin G chromogenic assay; type: biochemical, human; conditions: inhibitor 0 to 29.4 μM; data not shown
In short: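 Cathepsin G (9.5 nM) was assayed at 25 °C with inhibitor 0–29.4 μM and fixed 0.92 mM succinyl-Ala-Ala-Pro-Phe-p-nitroanilide (ε400 = 12.3 mM−1 cm−1). Buffer: 50 mM HEPES pH 7.4, 140 mM NaCl, 0.025% Tween-20, 20.7% DMSO. Microplate chromogenic read-out.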

Aqueous solubility = type: physicochemical; conditions: water
lectin pathway (LP) = assay: LP ELISA; type: biochemical, human; conditions: 100 μM A1, C1q-depleted serum, mannan-coated plates
classical pathway (CP) = assay: CP-specific ELISA; type: biochemical, human; conditions: for C4b deposition (CP activity): 100 μM compound, single-concentration screen, 2% human serum
In short: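 Wells coated with human IgM received 2% (v/v) complement-preserved human serum with a two-fold test compound series (100–3.1 μM) in HBS++ plus 0.1% gelatin, 1 h at 37 °C. After TBS-T washes, deposited C4b was detected with mouse anti-C4b mAb and HRP anti-mouse IgG. Signals were normalized to uninhibited and serum-free controls. Triplicates were fit to a four-parameter dose-response model.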

C1s = target: T5, C1s (Homo sapiens, UniProt P09871); assay: Cleavage of C2 by C1s; type: biochemical
T5 sequence (P09871 16-437 limits assumed): T2 sequence (P09871 16-437 limits assumed)
T5 sequence (P09871 438-688 limits assumed): T1 sequence (P09871 438-688 limits assumed)
In short: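 Serum-derived activated C1s (6.25 nM) was mixed with a two-fold test compound series (100–1.56 μM) in HBS++ and C2 was added (0.5 mg/mL stock), 1 h at 37 °C. Products were separated by SDS-PAGE with Coomassie staining. C2b band density was corrected for total C2 and normalized to a C1s + C2 control. Triplicates were fit to a four-parameter dose-response model.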

[4] = system: bovine pancreatic trypsin; conditions: concentrations up to 200 μM; cited from earlier work
[5] = recombinant human C1s-2SP, competitive inhibition model

## O=C(CSc1ncnc2sc(-c3ccccc3)cc12)NC(Cc1c[nH]c2ccccc12)C(=O)O (stereo not drawn) [H9]
C1s-2SP
  C1s-2SP activity (initial velocity of ZGR cleavage): failed to inhibit C1s enzyme activity

## I.NC(N)=NCc1ccc(CN2CCc3ccccc32)cc1 [D4]
C1s-2SP
  C1s-2SP activity (initial velocity of ZGR cleavage): failed to inhibit C1s enzyme activity

## Cc1cccc(N2CCN(c3ccc(C(=N)N)cn3)CC2)c1 [meta-methyl A1 analog]
C1s-2SP; [5]
  Ki: 22.6 µM

## Cl.Cl.NC(N)=NCCCN(Cc1ccc(-c2ccccc2)cc1)S(=O)(=O)CCCN=C(N)N [F2]
C1s-2SP
  C1s-2SP activity (initial velocity of ZGR cleavage): failed to inhibit C1s enzyme activity

## N=C(N)c1ccc(N2CCN(c3cccc(F)c3)CC2)nc1 [meta-fluorine A1 analog]
C1s-2SP; [5]
  Ki: 19.5 µM

## COc1cccc(Oc2ccc(CN=C(N)Nc3ccccc3)cn2)c1.I [H1]
C1s-2SP
  C1s-2SP activity (initial velocity of ZGR cleavage): failed to inhibit C1s enzyme activity

## N=C(N)c1ccc(N2CCN(c3ccccc3)CC2)nc1 [A1, 6-(4-phenylpiperazin-1-yl)pyridine-3-carboximidamide]
[1]
  Ki: 5.8 µM
Mouse C1s-2SP
  Ki: 24.6 µM
thrombin
  Ki: 51.2 µM
Factor Xa
  inhibition of Factor Xa: did not inhibit
[2]
  Ki: 842 µM
[2]; ratio of Ki values
  selectivity C1s over C1r: ~ 145 fold
[3]
  inhibition of C5a generation: ~ 75%
C1s-2SP
  Ki: 8.5 µM
Neutrophil Elastase
  inhibition of Neutrophil Elastase: did not inhibit
Cathepsin-G
  inhibition of Cathepsin-G: did not inhibit
Aqueous solubility
  solubility: ≥ 10 mM
Lectin pathway (LP)
  activity against the LP: relatively weak activity against the LP compared to the CP
Classical pathway (CP)
  C4b deposition (CP activity): reduced C4b deposition to less than two standard deviations below the mean; also recorded: essentially complete inhibition of C4b deposition
Classical pathway (CP); CP ELISA, C4b deposition, A1 100 – 3.1 μM
  IC50: 22 µM
C1s
  IC50: ~85 µM

## N=C(N)c1ccc(N2CCN(c3ccc(F)cc3)CC2)nc1 [para-fluorine A1 analog]
C1s-2SP
  loss of activity compared to A1: > 10 fold

## N=C(N)c1cccnc1 [pyridine-3-carboximidamide, reference compound]
[1]; concentrations approaching ~375 μM, data not shown
  inhibition of C1s: failed to detect such inhibition

## N=C(N)Nc1ccc(C(=O)O)cc1 [4-guanidinobenzoic acid]
[4]
  inhibition of trypsin: failed to inhibit trypsin

## O=C(COC(=O)Cn1cnc2scc(-c3cccs3)c2c1=O)Nc1ccc(O)cc1 [B5]
Classical pathway (CP)
  C4b deposition (CP activity): reduced C4b deposition to less than two standard deviations below the mean

## COc1ccc(CCNC(N)=NCc2ccc(OCCC(C)C)c(OC)c2)cc1.I [D10]
C1s-2SP
  C1s-2SP activity (initial velocity of ZGR cleavage): failed to inhibit C1s enzyme activity

## N=C(N)c1ccc(N2CCN(c3ccc(Cl)cc3)CC2)nc1 [para-chlorine A1 analog]
C1s-2SP
  loss of activity compared to A1: > 10 fold
